PMC7586407 (Journal of Medicinal Chemistry, 2020)

How the values were obtained:
[1] = target: T1, MIF (Homo sapiens, UniProt P14174); assay: MIF tautomerase activity assay with 4-HPP as substrate; settings: for LE (ligand efficiency): LE = 1.4(−log IC50)/N; for LLE (lipophilic ligand efficiency): LLE = pIC50 – C log P
T1 sequence (P14174 2-115 limits assumed): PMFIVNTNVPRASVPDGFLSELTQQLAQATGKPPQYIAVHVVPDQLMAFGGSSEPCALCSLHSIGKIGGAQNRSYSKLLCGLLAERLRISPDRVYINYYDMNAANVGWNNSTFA

[2] = target: T1, MIF; assay: FID assay with 6d as fluorescent indicator; type: binding
[3] = target: T2, MIF–sCD74 interaction (Homo sapiens, UniProt P14174); assay: ELISA of MBP–sCD74 binding to coated MIF; settings: at concentrations up to 50 μM
T2 sequence (P14174 2-115 limits assumed): T1 sequence (P14174 2-115 limits assumed)
In short: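 Recombinant C-terminal His-tagged human MIF (E. coli-expressed, Ni-purified) coated at 250 nM overnight at 4 °C, then blocked with 2% BSA and washed. His/MBP-purified MBP–sCD74 (500 nM) was premixed with test compound (1–100 μM, added in DMSO) for 10 min at RT, then applied to wells for 30 min at RT. Controls: DMSO vehicle and no-sCD74. Detection used rabbit anti-CD74 (1:1000) then goat anti-rabbit HRP (1:1000), each 30 min at RT.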

[4] = system: A549 cells; assay: Colony formation; type: cell-based; settings: 10 days
In short: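 A549 cells seeded at 100 cells/well in RPMI with 10% FBS and 100 U/mL penicillin/streptomycin, then incubated overnight. Exposed to test compound for 10 days; final DMSO 0.2%, with 0.2% DMSO as vehicle control. Fixed with 4% paraformaldehyde (20 min), stained with 0.5% crystal violet (20 min), photographed and image-analysed. A colony is an aggregate of >50 cells.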

[5] = target: T1, MIF; assay: FID assay with 7 as fluorescent indicator; type: binding; settings: 7 50 nM, MIF 100 nM, PBS pH 7.4; calculated from EC50 by eq 1
[6] = Fluorescence quantum yield and fluorescence lifetime; type: physicochemical; settings: relative to 4-MU, excitation 330 nm
[7] = system: MIF-induced ERK phosphorylation in A549 cells; assay: MIF-induced ERK phosphorylation, Western blot; type: cell-based; settings: 10 μM, 150 ng/mL MIF
[8] = target: bovine serum albumin (BSA) (Bos taurus, UniProt P02769); assay: Fluorescence quenching control with BSA; type: binding; settings: 800 nM BSA, 50 nM fluorophore
bovine serum albumin (BSA), sequence (P02769 25-607): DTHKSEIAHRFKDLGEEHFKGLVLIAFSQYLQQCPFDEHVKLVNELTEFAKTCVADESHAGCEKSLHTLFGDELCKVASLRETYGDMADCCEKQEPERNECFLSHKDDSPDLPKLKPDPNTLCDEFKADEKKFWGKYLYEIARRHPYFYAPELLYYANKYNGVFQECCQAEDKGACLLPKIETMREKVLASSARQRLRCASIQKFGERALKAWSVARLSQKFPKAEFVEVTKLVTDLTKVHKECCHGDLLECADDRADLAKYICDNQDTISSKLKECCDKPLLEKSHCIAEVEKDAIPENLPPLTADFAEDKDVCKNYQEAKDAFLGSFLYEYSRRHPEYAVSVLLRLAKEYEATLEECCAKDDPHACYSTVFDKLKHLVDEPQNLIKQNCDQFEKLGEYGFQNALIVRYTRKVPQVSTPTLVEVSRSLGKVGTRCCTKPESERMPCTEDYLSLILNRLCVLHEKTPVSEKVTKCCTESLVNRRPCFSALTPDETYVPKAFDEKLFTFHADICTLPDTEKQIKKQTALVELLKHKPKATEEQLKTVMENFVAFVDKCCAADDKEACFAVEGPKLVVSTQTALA

[9] = system: A549 cells; assay: MTS cell viability assay; type: cell-based; settings: concentrations below 20 μM, 24 h of treatment

O=c1oc2cc(O)ccc2cc1-c1ccccc1 [Compound 6a, 7-Hydroxy-3-phenyl-2H-chromen-2-one]
enhanced potency compared to inhibitor 2 ([1]; Ki ratio vs 2): 10 fold

COc1ccc(N2Cc3ccc(O)cc3OC2=O)cc1OC [Compound 8, 3-(3,4-Dimethoxyphenyl)-7-hydroxy-3,4-dihydro-2H-benzo[e][1,3]oxazin-2-one, reference compound]
EC50 [2]: 386 ± 44 nM | LE (ligand efficiency) [1]: 0.43 | LLE (lipophilic ligand efficiency) [1]: 4.85 | inhibition of MIF–sCD74 binding [3]: did not demonstrate inhibition

O=C(NCc1cn(-c2ccc(O)c(F)c2)nn1)c1cc2cc(Cl)ccc2[nH]1 [Compound 13, 5-chloro-N-((1-(3-fluoro-4-hydroxyphenyl)-1H-1,2,3-triazol-4-yl)methyl)-1H-indole-2-carboxamide, reference compound]
colony formation ([4]; 10 μM): inhibited colony formation | LE (ligand efficiency) [1]: 0.30 | LLE (lipophilic ligand efficiency) [1]: 2.05

COC(=O)CC1CC(c2ccc(O)cc2)=NO1 (stereo not drawn) [ISO-1, methyl 2-(3-(4-hydroxyphenyl)-4,5-dihydroisoxazol-5-yl)acetate, reference compound]
colony formation ([4]; 100 μM): inhibited colony formation | inhibition of MIF–sCD74 binding [3]: did not demonstrate inhibition

4-(4-(isoquinolin-3-yl)-1H-1,2,3-triazol-1-yl)phenol [Compound 10, reference compound]
Ki ([1]; 4-HPP conversion assay, Ki = IC50/(1 + 0.5/Km)): 440 ± 30 nM | Kd [5]: 470 ± 80 nM

COc1ccc(-c2cc3ccc(O)cc3oc2=O)cc1 [Compound 6d, 7-Hydroxy-3-(4-methoxyphenyl)-2H-chromen-2-one]
fluorescence quantum yield [6]: 0.25

O=C(O)c1ccc(-c2ccc(-c3cc4ccc(O)cc4oc3=O)cc2)cc1 [Compound 7, 4′-(7-Hydroxy-2-oxo-2H-chromen-3-yl)-[1,1′-biphenyl]-4-carboxylic Acid]
colony formation ([4]; 2.5 μM): significantly lower numbers of colonies | colony formation ([4]; 10 μM): significantly lower numbers of colonies | MIF-induced ERK phosphorylation [7]: attenuated MIF-induced ERK phosphorylation | IC50 [1]: 71 ± 3 nM | LE (ligand efficiency) [1]: 0.37 | LLE (lipophilic ligand efficiency) [1]: 5.80 | mode of inhibition (enzyme kinetics) ([1]; Lineweaver–Burk plot vs 4-HPP): binds in competition with 4-HPP | increased potency compared to precursor 6l ([1]; vs 6l): 10 fold | fluorescence quenching by BSA [8]: no fluorescence quenching | cell viability [9]: did not inhibit cell viability | fluorescence quantum yield [6]: 0.32
